One data set concerns the target Histone deacetylase 1 (Homo sapiens, UniProt Q13547). Put plainly: Inhibition of human recombinant his tagged HDAC1 expressed in baculovirus expression system using FLUOR DE LYS-SIRT1 as fluorogenic substrate preincubated for 10 mins followed by substrate addition and measured after 1 hr by spectrophotometer based analysis.
A further data set addresses Histone deacetylase. Put plainly: Inhibition of HDAC in human HeLa cells using FLUOR DE LYS-SIRT1 as fluorogenic substrate incubated for 4 hrs by spectrophotometer based analysis. The data set is classed as cell-based.
Data set [1] addresses Voltage-gated inwardly rectifying potassium channel KCNH2 (Homo sapiens, UniProt Q12809). Kind of data set: Inhibition of hERG potassium channel incubated for 4 hrs by fluorescence polarization assay. The class given is toxicity. On the technique in general: Block of hERG is tested as a sign of cardiac risk.
Data set [2] can be described thus: Metabolic stability in mouse plasma assessed as half life. The class given is ADME, cell-free.
Data set [3] is described as follows: Metabolic stability in human plasma assessed as half life. The class given is ADME, cell-free.
A short description of data set [4]: Metabolic stability in mouse hepatocyte assessed as half life. The data set is classed as ADME, cell-based. The note with it: hepatocytes.
A short description of data set [5]: Metabolic stability in human hepatocyte assessed as half life. The note with it: hepatocytes. The class given is ADME, cell-based.
The next data set addresses Histone deacetylase 2 (Homo sapiens, UniProt Q92769). Kind of data set: Inhibition of human HDAC2.
For a further data set, the target named is Histone deacetylase 3 (Homo sapiens, UniProt O15379). Kind of data set: Inhibition of human HDAC3 expressed in baculovirus infected insect cells using FLUOR DE LYS-SIRT1 as fluorogenic substrate preincubated for 10 mins followed by substrate addition and measured after 1 hr by spectrophotometer based analysis.
A short description of data set [6]: AUC in NMRI mouse plasma at 5 to 20 mg/kg, po by LC/MS/MS analysis. The data set is classed as ADME, organism-based. Further details: route po. As to conditions: NMRI, plasma, dose 5-20 mg/kg, read-out: AUC. In a few lines:
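Compound given orally as its tartrate salt at 20 mg/kg in mouse, 10 mg/kg in rat and 5 mg/kg in minipig.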

Where only a bound is given, the exact number is not on record here.

Results on 17 molecules are retold here after ChEMBL document CHEMBL5247577, “Improved Selective Class I HDAC and Novel Selective HDAC3 Inhibitors: Beyond Hydroxamic Acids and Benzamides” (ACS Med Chem Lett, 2019).

Chain of Voltage-gated inwardly rectifying potassium channel KCNH2 (Q12809 whole entry): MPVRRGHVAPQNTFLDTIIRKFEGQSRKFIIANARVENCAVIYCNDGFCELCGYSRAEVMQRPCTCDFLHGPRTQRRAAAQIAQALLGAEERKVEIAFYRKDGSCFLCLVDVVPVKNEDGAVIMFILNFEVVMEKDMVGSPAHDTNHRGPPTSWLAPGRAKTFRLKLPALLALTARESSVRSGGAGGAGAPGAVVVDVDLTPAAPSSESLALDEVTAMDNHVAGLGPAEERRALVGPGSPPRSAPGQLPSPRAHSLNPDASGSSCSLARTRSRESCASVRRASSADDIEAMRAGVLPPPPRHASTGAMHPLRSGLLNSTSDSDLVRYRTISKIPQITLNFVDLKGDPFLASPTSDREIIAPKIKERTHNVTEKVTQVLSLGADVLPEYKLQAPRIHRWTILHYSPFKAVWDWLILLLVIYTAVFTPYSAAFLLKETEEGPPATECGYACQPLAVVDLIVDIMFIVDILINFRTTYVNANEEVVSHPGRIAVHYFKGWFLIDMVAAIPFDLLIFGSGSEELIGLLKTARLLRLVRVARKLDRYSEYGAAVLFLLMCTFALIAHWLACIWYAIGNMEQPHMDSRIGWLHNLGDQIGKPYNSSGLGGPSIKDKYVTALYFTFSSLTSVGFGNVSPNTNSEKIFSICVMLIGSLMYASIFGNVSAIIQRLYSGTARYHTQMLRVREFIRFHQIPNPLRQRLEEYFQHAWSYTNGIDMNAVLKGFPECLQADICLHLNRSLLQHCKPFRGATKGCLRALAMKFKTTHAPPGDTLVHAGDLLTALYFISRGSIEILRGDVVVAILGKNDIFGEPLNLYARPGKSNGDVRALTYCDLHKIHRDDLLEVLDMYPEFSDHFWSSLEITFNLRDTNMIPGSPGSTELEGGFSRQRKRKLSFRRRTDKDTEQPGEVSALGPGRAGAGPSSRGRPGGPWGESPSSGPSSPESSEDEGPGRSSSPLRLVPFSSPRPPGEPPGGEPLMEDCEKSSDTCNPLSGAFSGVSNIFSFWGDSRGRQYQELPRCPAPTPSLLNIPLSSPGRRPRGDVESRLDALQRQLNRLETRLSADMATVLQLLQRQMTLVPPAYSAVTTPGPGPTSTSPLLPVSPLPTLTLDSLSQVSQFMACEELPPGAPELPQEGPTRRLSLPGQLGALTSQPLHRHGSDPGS
Chain of Histone deacetylase 1 (Q13547 whole entry): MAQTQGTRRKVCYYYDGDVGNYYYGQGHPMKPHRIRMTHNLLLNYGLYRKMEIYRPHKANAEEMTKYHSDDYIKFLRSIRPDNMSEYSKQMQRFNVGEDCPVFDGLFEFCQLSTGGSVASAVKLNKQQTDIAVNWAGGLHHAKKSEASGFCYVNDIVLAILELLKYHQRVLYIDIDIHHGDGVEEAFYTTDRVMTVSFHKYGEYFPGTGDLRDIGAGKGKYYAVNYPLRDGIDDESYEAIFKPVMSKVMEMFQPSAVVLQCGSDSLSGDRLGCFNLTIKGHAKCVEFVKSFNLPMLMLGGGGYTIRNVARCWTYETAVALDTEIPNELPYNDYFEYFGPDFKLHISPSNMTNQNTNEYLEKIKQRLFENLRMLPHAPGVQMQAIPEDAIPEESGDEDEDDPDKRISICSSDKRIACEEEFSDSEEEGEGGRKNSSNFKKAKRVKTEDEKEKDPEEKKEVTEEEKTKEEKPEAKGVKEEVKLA
Chain of Histone deacetylase 3 (O15379 whole entry): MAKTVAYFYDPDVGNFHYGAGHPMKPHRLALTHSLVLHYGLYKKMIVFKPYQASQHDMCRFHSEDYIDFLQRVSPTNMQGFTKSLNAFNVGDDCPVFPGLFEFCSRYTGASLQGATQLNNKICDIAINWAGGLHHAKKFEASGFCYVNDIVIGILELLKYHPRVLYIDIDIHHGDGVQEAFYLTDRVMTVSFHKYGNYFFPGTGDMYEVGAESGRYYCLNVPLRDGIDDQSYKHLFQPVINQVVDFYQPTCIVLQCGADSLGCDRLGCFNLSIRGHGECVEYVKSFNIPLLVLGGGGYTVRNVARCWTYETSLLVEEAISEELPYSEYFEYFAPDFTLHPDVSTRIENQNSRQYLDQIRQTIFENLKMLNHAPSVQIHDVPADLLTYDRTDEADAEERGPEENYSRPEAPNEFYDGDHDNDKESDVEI
Chain of Histone deacetylase 2 (Q92769 whole entry): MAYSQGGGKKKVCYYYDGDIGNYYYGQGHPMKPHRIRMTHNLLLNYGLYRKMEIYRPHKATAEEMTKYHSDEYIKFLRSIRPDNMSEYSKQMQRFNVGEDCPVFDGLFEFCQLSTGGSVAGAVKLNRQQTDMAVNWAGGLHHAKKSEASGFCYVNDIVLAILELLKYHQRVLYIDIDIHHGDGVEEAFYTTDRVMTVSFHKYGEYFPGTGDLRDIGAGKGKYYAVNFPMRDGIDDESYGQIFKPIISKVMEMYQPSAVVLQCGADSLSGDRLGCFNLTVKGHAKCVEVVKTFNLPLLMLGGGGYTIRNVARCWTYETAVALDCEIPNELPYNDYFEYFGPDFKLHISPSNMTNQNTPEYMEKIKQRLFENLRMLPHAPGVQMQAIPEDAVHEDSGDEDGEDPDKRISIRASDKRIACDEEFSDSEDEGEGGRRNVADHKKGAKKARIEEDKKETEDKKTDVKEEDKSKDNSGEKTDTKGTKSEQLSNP

One may read the IC50 as the concentration that inhibits the measured activity by half. For the molecule `CNC(=O)CCCCC[C@H](NC(=O)CCc1c[nH]c2ccccc12)c1ncc(-c2ccc(CN(C)C)cc2)[nH]1`, at Histone deacetylase 1, the IC50 came out at 1370 nM.

On to `CNC(=O)CCCCC[C@H](NC(=O)CCc1c[nH]c2ccccc12)c1ncc(-c2ccc(-n3cccn3)cc2)[nH]1`, for which, on Histone deacetylase 1, the IC50 was 860 nM.

As usually defined, the EC50 is the concentration that produces a half-maximal response. The low end stands for a more potent agent, the high end for a less potent agent. `CCC(=O)CCCCC[C@H](NC(=O)Cn1ccnn1)c1ncc(-c2cc3ccccc3nc2OC)o1` gave an EC50 at Histone deacetylase of 138 nM. The IC50 on Histone deacetylase 1 was 3 nM; in [1], more than 30000 nM.

In the case of `CCC(=O)CCCCC[C@H](NC(=O)C1CN(C)C1)c1ncc(-c2ccc3ccccc3c2)o1`, the EC50 at Histone deacetylase was determined as 873 nM. Besides, on Histone deacetylase 1, the IC50 stood at 12.2 nM.

`CCC(=O)CCCCC[C@H](NC(=O)C1CNC(=O)C1)c1ncc(-c2cc3ccccc3nc2OC)o1` (some centres not stated) yielded an EC50 at Histone deacetylase of 208 nM. In addition, the IC50 at Histone deacetylase 1 was 3.2 nM; in data set [1], more than 30000 nM.

Regarding `CNC(=O)CCCCC[C@H](NC(=O)c1cncs1)c1ncc(-c2ccc3ccccc3c2)[nH]1`, at Histone deacetylase 1, the IC50 was 325 nM.

For `CCC(=O)CCCCC[C@H](NC(=O)C1CN(C)C1)c1ncc(-c2cc3ccccc3[nH]c2=O)o1`, the EC50 on Histone deacetylase is on record as 94 nM. Also, the half-inhibitory concentration (IC50) is 2.1 nM at Histone deacetylase 1 and more than 30000 nM in data set [1].

The half-life is the time needed for the level to fall by half in the phase considered. As for `CNC(=O)CCCCC[C@H](NC(=O)Cn1ccc2cc(C#N)ccc21)c1ncc(-c2ccc(CN(C)C)cc2)[nH]1`, the half-life in [2], in data set [3], in [4] and in [5] was more than 4 h each time.

In turn, `CCC(=O)CCCCC[C@H](NC(=O)Cc1c(C)[nH]c2ccc(OC)cc12)c1ncc(-c2ccc3ccccc3c2)o1` had a half-maximal effective concentration (EC50) at Histone deacetylase of 412 nM. Further, at Histone deacetylase 1, the IC50 is 19.6 nM.

`CCC(=O)CCCCC[C@H](NC(=O)C1CN(C)C1)c1ncc(-c2ccc3ccccc3c2)[nH]1`: the EC50 at Histone deacetylase turned out to be 125 nM. The IC50 on Histone deacetylase 1 is 1.5 nM.

On to `CCC(=O)CCCCC[C@H](NC(=O)C12CCN(CC1)CC2)c1ncc(-c2cc3ccccc3nc2OC)o1`, for which the EC50 at Histone deacetylase was determined as 43 nM. Besides, the IC50 at Histone deacetylase 1 is 1.6 nM; against Histone deacetylase 2 it was less than 3.5 nM; at Histone deacetylase 3 it was less than 3.5 nM; in data set [1], 190 nM.

In the case of `CCC(=O)CCCCC[C@H](NC(=O)C1(F)CN(C)C1)c1ncc(-c2cc3ccccc3nc2OC)o1`, on Histone deacetylase, the EC50 turned out to be 430 nM. The IC50 at Histone deacetylase 1 came to 17 nM; in [1], 13600 nM.

`CCC(=O)CCCCC[C@H](NC(=O)Cc1c(C)[nH]c2ccc(OC)cc12)c1ncc(-c2ccc3ccccc3c2)[nH]1` came in with a concentration giving a half-maximal response (EC50) at Histone deacetylase of 44 nM. The IC50 on Histone deacetylase 1 was determined as 3.2 nM.

As for `CCC(=O)CCCCC[C@H](NC(=O)C(=O)N1CCOCC1)c1ncc(-c2cc3ccccc3nc2OC)o1`, the EC50 at Histone deacetylase amounted to 610 nM. The IC50 is 30.5 nM on Histone deacetylase 1 and more than 30000 nM in data set [1].

Regarding `CNC(=O)CCCCC[C@H](NC(=O)c1cncs1)c1ncc(-c2ccc(CN(C)C)cc2)[nH]1`, the IC50 on Histone deacetylase 1 is 6070 nM.

Consider `CCC(=O)CCCCC[C@H](NC(=O)C(C)(C)N(C)C)c1ncc(-c2cc3ccccc3nc2OC)o1`, for which, at Histone deacetylase, the EC50 is given as 15 nM. Also, the IC50 at Histone deacetylase 1 was 3.5 nM; against Histone deacetylase 2, less than 3.5 nM; at Histone deacetylase 3, less than 3.5 nM.

A word on the AUC: it is the area under the concentration-time curve, a measure of exposure. As for `CCC(=O)CCCCC[C@H](NC(=O)C1CN(C)C1)c1ncc(-c2cc3ccccc3nc2OC)[nH]1`, the IC50 in data set [1] was 3000 nM. Besides, the AUC in [6] amounted to 0.9 µM·h.
